RGS4 inh = human RGS4 inhibition; P49798; HEK293 M3R/RGS4 inducible, Fluo-4 calcium flux; active compounds read high; triggered by carbachol at its EC20; B-score at 10 µM; actives 0.45% (n = 310,000); AID 463165;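 active means B-score, a plate-corrected calcium signal, over three deviations above library mean, with baseline fluorescence within five deviations of library mean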;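 further: RGS4 expression induced by doxycycline in cells with stable M3 receptor; B-score is computed from the integrated fluorescence ratio over baseline after carbachol; higher B-score means a larger calcium signal and so more RGS4 inhibition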
Target sequence (P49798 whole entry, looked up): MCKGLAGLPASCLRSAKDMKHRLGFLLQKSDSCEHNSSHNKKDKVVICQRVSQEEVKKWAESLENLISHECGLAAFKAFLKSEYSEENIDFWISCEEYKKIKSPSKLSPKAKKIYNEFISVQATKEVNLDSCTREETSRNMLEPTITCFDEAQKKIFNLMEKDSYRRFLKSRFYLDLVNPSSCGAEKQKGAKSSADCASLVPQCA
MrgX1 agonist = agonists of human MrgX1 receptor | Q96LB2 | MrgX1-HEK293 cells, Fluo-4 calcium fluorescence, agonist mode; active compounds read high | B-score at 10 µM | actives 0.44% (n = 310,000);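 active means calcium response B-score plate-corrected fluorescence ratio at least 3 library SD, with starting fluorescence B-score inside 5 SD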
Target sequence (Q96LB2 whole entry, looked up): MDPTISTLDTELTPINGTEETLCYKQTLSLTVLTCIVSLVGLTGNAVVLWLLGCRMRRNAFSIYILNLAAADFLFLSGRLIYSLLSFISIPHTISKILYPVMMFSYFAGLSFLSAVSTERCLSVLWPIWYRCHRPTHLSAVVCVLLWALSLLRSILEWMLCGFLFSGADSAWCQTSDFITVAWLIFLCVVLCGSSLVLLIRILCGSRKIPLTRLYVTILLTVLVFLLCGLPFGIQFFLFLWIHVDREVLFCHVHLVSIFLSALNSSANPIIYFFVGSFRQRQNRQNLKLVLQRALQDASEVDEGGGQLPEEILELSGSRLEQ
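Material – MrgX1-expressing HEK293 cells · Input – 15,000 cells seeded per well · Dosing – compound as first of three additions · Times – overnight seeding, then 1 h dark dye loading · Measured by – kinetic Fluo-4 NW fluorescence of intracellular calcium · Read-out – B-scored fluorescence response ratio · Benchmarks – positive and negative control wells on each plate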
MrgX1 antagonist = blocks BAM8-22 activation of human MrgX1 receptor; Q96LB2; MRGX1-HEK293 calcium flux, Fluo-4, BAM8-22 antagonism; active compounds read low; B-score at 10 µM; actives 1.3% (n = 310,000);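 active means calcium-response B-score plate-corrected more than 3 library SD below zero, starting fluorescence within 5 deviations, no agonist response on first addition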;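 further: peak minus trough fluorescence over baseline after final BAM8-22 challenge near maximal dose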
RGS4 pot = RGS4 potentiation or activation. HEK293 M3R/inducible RGS4, carbachol calcium flux Fluo4; active compounds read low. B-score at 10 µM. actives 0.92% (n = 310,000);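 active means B-score of the integrated calcium signal more than 4 SD below the library mean, with starting fluorescence not abnormally high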;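 further: negative B-score means reduced calcium response which marks RGS4 activation or potentiation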
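Assay system: HEK293 FlpIn-TREx cells, stable M3R, doxycycline-inducible RGS4 / Probe or stimulus: carbachol, ECmax concentration / Times: overnight RGS4 induction, 30 min dye load 37 °C, 20 min compound RT / Signal: kinetic calcium fluorescence imaging with Fluo4-AM dye, 2 µM / Measure: Agonist-evoked peak-minus-minimum fluorescence over baseline, integrated ratio, B score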
MrgX1 PAM = allosterically activates human MrgX1 receptor signaling | Q96LB2 | B-score at 10 µM | MrgX1-HEK293, Fluo-4 calcium flux, FDSS; active compounds read high | actives 0.63% (n = 310,000);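 active means plate-corrected calcium response at least 3 library SD above typical, normal starting fluorescence, not activating the receptor alone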;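 further: compound read alongside a low EC10 to EC30 dose of BAM8-22 agonist; peak minus trough fluorescence over baseline measured at the second addition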
* marks the source's active call; other numbers are inactive results; i = inactive; nt = no result given. Compounds with a hit are over-represented: about 3.5% of the library has one in this group of screens.

SMILES	RGS4 inh	MrgX1 agonist	MrgX1 antagonist	RGS4 pot	MrgX1 PAM
Cc1nn(CC(=O)NCc2ccccc2Cl)c(C)c1[N+](=O)[O-]	i	i	i	i	i
O=C(O)C1=CC[C@@H](c2ccc(Cl)cc2)N(S(=O)(=O)c2ccc(Cl)cc2)[C@H]1c1ccc(F)cc1	nt	i	i	nt	8.26*
CCC(C)[C@H]1CNC(=S)N1CCc1cc(C(F)(F)F)cc(C(F)(F)F)c1 (stereo not given in full)	i	i	-5.24*	i	i
CCc1cc2c3c(c(=O)oc2cc1O)CCCC3	i	i	-5.55*	i	i
N[C@H]1C(O)O[C@H](CO)[C@@H](O)[C@@H]1O (stereo not given in full)	i	i	i	i	i
COC(=O)c1ccc(NC(=S)NC2CCCCC2)cc1	i	i	i	i	i
COc1ccc(CNC[C@@H](CCCCN(C)Cc2ccc(OC)cc2)N2C[C@H](c3ccccc3)N(CCc3ccc(Cl)c(Cl)c3)C(=O)C2=O)cc1	i	i	i	-8.17*	i
CCCCCCCCN1[C@@H](CC(=O)OC)c2cc(F)ccc2S1(=O)=O	i	i	i	i	i
CN(CC(=O)Nc1c(Cl)cccc1Cl)C(=O)c1cccc(-n2cccc2)c1	i	i	i	i	i
O=C(N/N=C/c1ccc(Cl)c([N+](=O)[O-])c1)c1cnccn1	i	i	-4.67*	i	i
COC(=O)/C(C#N)=C/c1c(Oc2cccc(C)c2C)nc2ccccn2c1=O	i	i	i	i	i
COc1ccccc1CC(NC(C)=O)C(=O)NC1CCN(C(=O)c2ccc(C)cc2)CC1 (stereo not given)	i	i	i	i	i
CC1=NN(C(N)=S)C(=O)C1N=Nc1ccccc1C(=O)O (stereo not given)	i	i	i	i	i
CCc1cc2c(=O)[nH]c(N3CCCC3)nc2s1	i	i	i	i	i
Cc1ccc(Cn2nc(C)c(NC(=O)CSc3n[nH]c(C)c3[N+](=O)[O-])c2C)cc1	i	i	-5.98*	i	i
CCN1/C(=C/c2cccc[n+]2C)Sc2ccc(OC)cc21	i	i	-6.05*	-7.52*	i
COc1ccc(/C=C2\C(=O)ON=C2c2cccc([N+](=O)[O-])c2)cc1	6.79*	i	i	i	i
COc1ccc(OC)c(N(CC(N)=O)S(=O)(=O)c2ccc(OC)c(OC)c2)c1	i	i	i	i	11.9*
CC(=O)Nc1ccc(N(C(=O)c2ccco2)C(C(=O)NC2CCCC2)c2ccc(N3CCOCC3)cc2)cc1 (stereo not given)	i	i	i	i	i
COC(=O)c1cc(CNC(=O)Cc2ccsc2)ccc1OC	i	i	i	i	i
C[C@H](NC(=O)c1nc[nH]c1C(=O)NCCCCCNC(=O)OC(C)(C)C)C(=O)OCc1ccccc1	i	i	i	-7.83*	7.76*
COc1ccc(CCN(CC(=O)NCc2ccc(F)cc2)C(=O)c2snc(C(N)=O)c2N)cc1OC	i	i	i	i	i
Cc1ccc2sc(NNC(=O)c3cc(=O)c4ccccc4o3)nc2c1C	i	i	-8.74*	i	i
O=C(/C(=N\O)n1cncn1)c1ccc(Cl)cc1Cl	i	i	i	i	i
CC(=O)NNC(=O)c1sc(=S)n2c1[nH]c(=O)c1sccc12	i	i	i	i	i
SMILES	RGS4 inh	MrgX1 agonist	MrgX1 antagonist	RGS4 pot	MrgX1 PAM
COc1cc2c(cc1OC)CN(c1nc(-c3cccnc3)nc3ccccc13)CC2	i	i	i	-7.47*	i
CCN(C(=O)Cc1c(C(=O)O)n(C)c2ccccc12)c1cc(OC)ccc1OC	i	i	i	i	i
CCOP(=O)(c1ccc(N(C)C)cc1)C(O)c1cc(OC)c(OC)c(OC)c1 (stereo not given)	i	i	-4.83*	i	i
O=C(CN1CCN(Cc2ccccc2)CC1)NC(=O)NC1CCCCC1	i	i	i	i	i
O=C(Nc1cccc(O)c1)c1c(O)c2ccccc2[nH]c1=O	i	i	i	i	i
Cc1cc(N/N=C\c2ccccc2)nc(-c2ccccc2O)n1	i	i	i	-7.62*	i
COc1cc(/C=C2\SC(=S)N(N(C)c3ccccc3)C2=O)ccc1O	i	33.9*	i	i	i
CCOC(=O)CC1C(=O)NCCN1c1nc2ccc(C)cn2c(=O)c1/C=C1\SC(=S)N(CC(C)C)C1=O (stereo not given)	i	103*	i	i	i
CC(=O)Nc1ccc(SCC(=O)OCC(=O)NC(=O)NCc2ccco2)cc1	i	i	i	i	i
Cc1ccc(C(=O)O/N=C2/CC3CCC2(C)[C@@]3(C)CBr)cc1 (stereo not given in full)	i	i	i	i	i
CCCCn1c2ccc(C)cc2c2nnc(SCCN3CCCCC3)nc21	i	i	i	-12.2*	i
O=C(O)c1ccc(NC(=S)NC(=O)c2cncc(Br)c2)cc1	i	i	i	i	i
O=C(Nc1ccc(C(=O)O)cc1)Nc1ccc([N+](=O)[O-])cc1	i	i	i	i	i
CCCC(C(=O)NCc1ccco1)N(C(=O)CNS(=O)(=O)c1ccc(Cl)cc1)C1CCCC1 (stereo not given)	i	i	-6.74*	i	i
Oc1c(Cl)cc(Cl)cc1Sc1cc(Cl)cc(Cl)c1O	i	29.7*	i	i	i
CC(C)c1ccc(CN2CC(C(=O)O)CC2=O)cc1 (stereo not given)	i	i	i	i	i
COc1ccc(/C(C)=N/NC(=O)CNC(=O)CCc2ccccc2)c(OC)c1	i	i	i	i	i
CCCCOc1ccc2c(c1)/C(=C(\C(Cl)=C(Cl)Cl)[N+](=O)[O-])N2	i	33.7*	i	i	i
CCOC(=O)C1C(=O)C=C(c2ccc(Br)cc2)CC1c1ccco1 (stereo not given)	i	i	-5.74*	i	i
COc1cccc(CNC(=O)N2CCN(c3ccccc3)CC2)c1	i	i	i	i	i
COCCCn1cnc2c(c1=O)c1nc3ccccc3nc1n2-c1ccc(C)cc1	i	i	i	i	i
CC(=O)N1CCCc2cc(S(=O)(=O)CCC(=O)Nc3cccc(C)c3C)ccc21	i	i	i	i	i
O=C(COC(=O)c1cc([N+](=O)[O-])ccc1N1CCOCC1)Nc1ccc(Cl)cc1	i	i	-8.26*	i	i
COC(=O)c1cccc(Nc2nc(-c3ccncc3)nc3ccccc23)c1	i	i	i	i	i
Cc1ccc2c(C)c(C(=O)Nc3ccc(S(=O)(=O)Nc4onc(C)c4C)cc3)oc2c1	i	i	i	i	i

Assay outcomes (PubChem BioAssay)
